Rows were chosen to be rich in hits. Some 3.9% of all compounds tested hit in one or more screens of this group.
M1 PAM: potentiates human M1 receptor response to acetylcholine; activation, % at 3 µM; CHO-K1 hM1, Fluo-8 calcium fluorescence, ACh EC20; 0% = ACh EC20, 100% = maximal ACh; 360,000 tested, 0.088% active; AID 588819; P11229; in the data active = activation above about 19%, passing the limit was not always enough
CHRM1 antagonist: human CHRM1 antagonism; P11229; CHO-K1 hM1, Fluo-8 calcium fluorescence, ACh EC80 antagonist; inhibition, % at 3 µM; 360,000 tested, 1.3% active;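 active = percent inhibition above its own plate's cutoff, namely the mean of that plate's compound wells plus 3 SD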;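 note: peak over basal fluorescence ratio during 140 s after agonist addition; 0% = ACh EC80 plus DMSO and 100% = DMSO alone without agonist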
TAAR1 antagonist: human TAAR1 antagonism. inhibition, % at 3 µM. AID 624466. Q96RJ0. CHO RD-HGA16 TAAR1, Fluo-8 calcium fluorescence, antagonist. 360,000 tested, 1.5% active;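 active = inhibition above a per-plate cutoff, the mean inhibition of test compounds on that plate plus 3 SD, cut at about 49% in these data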;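 note: 0% = DMSO plus EC80 beta-PEA response and 100% = DMSO alone without agonist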
Target sequence (Q96RJ0 whole entry, looked up): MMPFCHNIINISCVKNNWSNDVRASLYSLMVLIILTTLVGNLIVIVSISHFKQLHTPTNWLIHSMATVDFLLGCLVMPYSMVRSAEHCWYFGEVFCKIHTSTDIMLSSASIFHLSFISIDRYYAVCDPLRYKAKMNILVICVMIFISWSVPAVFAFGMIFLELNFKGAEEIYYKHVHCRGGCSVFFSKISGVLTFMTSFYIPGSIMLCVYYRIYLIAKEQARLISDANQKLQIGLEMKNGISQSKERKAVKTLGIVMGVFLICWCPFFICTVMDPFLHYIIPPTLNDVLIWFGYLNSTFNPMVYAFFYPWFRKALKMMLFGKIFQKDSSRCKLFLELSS
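Test system – hTAAR1-expressing CHO RD-HGA16 cells, Gα16-coupled · Reagent – β-PEA at EC80 concentration, post-compound challenge · Compound dosing – 3 µM, single point · Timing – 140 s kinetic read after compound, 140 s after agonist · Detection – Fluo-8 intracellular calcium dye fluorescence, real-time kinetic reads · Control set – DMSO and EC80 PEA controls · Repeats – n of 1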
CHRM1 agonist: agonists of human M1 muscarinic receptor; P11229; CHO-K1 hM1, Fluo-8 calcium fluorescence, agonist mode; 0% DMSO, 100% acetylcholine EC100; activation, % at 3 µM; 360,000 tested, 0.33% active; AID 588814;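 active = activation above the run's mean compound activation plus 3 SD, cut at about 16% in these data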;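 note: peak over basal fluorescence ratio within a 140 s kinetic read after compound addition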
TAAR1 ag: human TAAR1 agonism | 360,000 tested, 0.99% active | CHO RD-HGA16 TAAR1, Fluo-8 calcium fluorescence; vehicle wells 0%, saturating PEA agonist 100% | activation, % at 3 µM | AID 624467 | Q96RJ0;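 active = activation above the mean activation of all test compounds in the run plus 3 SD, cut at about 38% in these data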
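Test system: RD-HGA16 (CHO) cells co-expressing Gα16 and hTAAR1; dosing: one-point dosing at 3 µM (nominal); timing: 17-24 h seeding, 75 min 37 °C dye, 30 min RT; signal: kinetic Fluo-8 calcium fluorescence; read-out basis: % activation relative to PEA EC100 response; controls: DMSO and PEA EC100; replicates: n 1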
m5-HT2A agonist: activates the mouse 5-HT2A serotonin receptor. P35363. 360,000 tested, 0.66% active. activation, % at 7.6 µM. CHO-K1 mHTR2A beta-arrestin complementation, luminescence; percent of 30 µM serotonin response;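 active = activation above a run cutoff, the mean activation of all tested compounds plus 3 SD, cut at about 14% in these data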;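 note: 0% = plate median of compound wells and 100% = 30 µM serotonin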
Numbers without * were called inactive; · = not tested or not shown.

SMILES	M1 PAM	CHRM1 antagonist	TAAR1 antagonist	CHRM1 agonist	TAAR1 ag	m5-HT2A agonist
CN(c1ccccc1)S(=O)(=O)c1ccc(C(=O)NCC(c2ccco2)N2CCCCC2)cc1 (stereo not drawn)	-19	36*	-17	-6	4	-12
Cc1sc2nc(C3CC3)nc(N3CCN(C(=O)c4ccc(Cl)cc4)CC3)c2c1C	3	-12	-26	-6	-1	-2
Cc1ccc(S(=O)(=O)N2CCOC2CNC(=O)C(=O)NCC(C)C)cc1 (stereo not drawn)	24*	-29	-16	3	1	-7
C[C@H](NC(=O)[C@@H]1CSC2c3ccccc3C(=O)N21)C(=O)NC1CCCCC1 (stereo partly drawn)	7	-8	-33	-2	0	1
NCC/C=C1/c2ccccc2CSc2ccccc21	-22	69*	11	-6	9	0
COc1ccc(OC)c(S(=O)(=O)N2CCC(C(=O)Nc3cccc(C(F)(F)F)c3)CC2)c1	-17	6	53*	-1	16	-6
OCCC1CN(Cc2c(F)cccc2Cl)CCN1C1CCCC1 (stereo not drawn)	-25	57*	-36	-8	1	-4
CC(=O)Nc1ccc(S(=O)(=O)N(C)C2CCN(C)CC2)cc1	2	-3	2	-5	-1	-3
COC(=O)c1ccc(CN2CCCC(CO)(Cc3ccc(F)cc3F)C2)cc1 (stereo not drawn)	-18	48*	-10	11	-1	-5
Cc1ccc(NC(=O)COc2ccccc2CNC(C)(C)CC(C)(C)C)cc1	-8	18	-3	-2	46*	-3
O=C1c2ccccc2C(=Cc2cccnc2)c2ccccc21	-2	-3	-19	-7	5	1
N=c1n(CC(=O)c2ccc(Br)cc2)c2ccccc2n1Cc1ccccc1	-6	9	-4	-6	38*	-1
CCN1CCN(C(=O)c2cc3c(s2)-c2ccccc2S(=O)(=O)C3)CC1	-4	5	-9	-10	2	-4
O=S1(=O)c2ccc(Br)cc2OCCC2CCCCN21 (stereo not drawn)	·	·	-7	·	1	·
c1ccc(Sc2ccccc2CN2CCCC2)cc1	-24	79*	-9	-9	1	-10
Cc1ccccc1S(=O)(=O)N1CCCc2nc(-c3ccc(F)cc3)ccc21	·	·	19	·	5	·
Cc1cc(C)n(-c2ccc(C(=O)Nc3ccc(S(=O)(=O)NCc4ccco4)cc3)cc2)n1	-14	12	62*	3	15	-4
CC1CCCN1CC#CC(O)(c1ccccc1)c1ccccc1 (stereo not drawn)	-28	100*	-21	-9	4	-2
Cc1ccccc1C(=O)OC1CCN(C)CC1	-21	35*	2	-9	0	-9
Cn1cc(CCOCc2ccccc2)c2ccccc21	·	·	-13	·	-1	·
O=C1Nc2ccccc2N=C(c2ccc3c(c2)OCO3)C1N(CCc1ccccc1)C(=O)CSc1ncccn1 (stereo not drawn)	-14	21	35	-9	41*	0
COc1cc(/C=C(\C#N)c2nc3ccccc3[nH]2)c([N+](=O)[O-])cc1OCc1ccccc1	-4	19	54*	-2	9	-3
CC(C)CN1CCC(C(=O)NC(c2ccc(F)cc2)c2ccc3ccccc3n2)CC1 (stereo not drawn)	-13	16	-28	-9	-2	-2
COc1ccc(CNC(=O)COC(=O)c2ccc(F)c(S(=O)(=O)N3CCOCC3)c2)cc1	5	-12	-12	0	4	1
COc1ccc(CCNC(=O)CN(c2ccccc2OC)S(=O)(=O)c2ccc(C)cc2)cc1	3	-4	31	-4	0	4
SMILES	M1 PAM	CHRM1 antagonist	TAAR1 antagonist	CHRM1 agonist	TAAR1 ag	m5-HT2A agonist
CC(NC(=O)C1CCN(S(=O)(=O)c2cc([N+](=O)[O-])ccc2Cl)CC1)c1ccccc1 (stereo not drawn)	3	3	18	-4	5	2
CC(C(=O)N1CCN(Cc2ccc3c(c2)OCO3)CC1)c1ccc([N+](=O)[O-])cc1 (stereo not drawn)	17	-8	0	-8	12	6
Cc1ccc(S(=O)(=O)CCC(=O)OCC(=O)N(C)CC(=O)Nc2ccc(F)cc2)cc1	-11	20*	5	-3	2	1
COc1ccc(O)c(/C=N/NC(=O)c2cccc(N3CCCC3=O)c2)c1	4	-10	10	0	5	1
O=C(COC(=O)c1cc(-c2cccs2)nn1-c1ccccc1)Nc1ccc(F)c([N+](=O)[O-])c1	-15	12	49*	-9	7	-2
CCCCc1c(-c2ccccc2OC)ncn1Cc1ccc(Cl)cc1	·	·	31	·	6	-9
CC(C)Nc1nc(NC(C)(C)C)nc(Oc2ccc(=O)n(C)n2)n1	10	-7	-1	3	39*	1
CN(c1ccc(NC(=O)Cc2cn(C)c3ccccc23)cc1)c1ccccn1	·	·	1	·	-2	·
CCC1CCCCN1CCCNC(=O)c1ccc2c(c1)N(Cc1ccc(F)cc1)C(=O)c1ccccc1S2=O (stereo not drawn)	-22	71*	3	-7	2	-13
O=C(Nc1ccc(NC(=O)c2cc3ccccc3o2)cc1)c1ccc2c(c1)OCCO2	8	-6	-13	-2	4	2
O=C(NCc1ccccc1)c1ccccc1NC(=O)C1CCCCC1	2	0	-10	-3	1	0
CC(C)C(N)c1csc(NC(=O)Nc2ccccc2C(C)(C)C)n1 (stereo not drawn)	12	-14	-8	-2	7	8
CCc1c(N)nc(N)nc1Nc1ccc(C)c(C)c1	13	-21	-4	-1	2	1
CCC(=O)Nc1cccc(NC(=S)NC(=O)c2ccccc2C)c1	1	-1	-7	0	2	-2
CN(CC/C=C1/c2ccccc2CSc2ccccc21)CCCO	-23	89*	-6	-9	4	-8
OC(C#CCN1CCCC1)(c1ccccc1)c1cccc(F)c1 (stereo not drawn)	-28	101*	-29	-15	4	-7
O=C(Cc1cccs1)NNC(=S)NC(=O)c1ccccc1	-8	9	-18	-5	12	2
COc1ccccc1C(CNC(=O)c1cccc(S(=O)(=O)Nc2ccc(F)cc2)c1)N1CCCC1 (stereo not drawn)	-31	101*	12	-8	29	-3
COc1ccc(C2=NCC(CSc3nnc(-c4ccc5c(c4)OCO5)o3)S2)cc1 (stereo not drawn)	-7	19	50*	1	8	-8
O=c1c2cc(F)ccc2sn1-c1ccccc1Cl	-1	-4	-14	-1	32	-5
